Five compounds from ChEMBL document CHEMBL1155277, “Synthesis of new 4-isopropylthiazole hydrazide analogs and some derived clubbed triazole, oxadiazole ring systems--a novel class of potential antibacterial, antifungal and antitubercular agents” (Eur J Med Chem, 2009) can be followed below.

Values after ≈ are worked out from the molar mass of the structure shown.

One may read the MIC as the smallest concentration in the dilution series that meets the test's criterion for growth inhibition. A low value points to inhibition by little substance.

Data set [1] relates to Mycobacterium tuberculosis. Briefly: Antitubercular activity against Mycobacterium tuberculosis H37Rv after 21 days by broth dilution assay. Type of data set: functional. Conditions: 504 h. The procedure, abridged: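 H37Rv frozen stock in Middlebrook 7H9 broth with 10% albumin-dextrose-catalase and 0.2% glycerol, thawed and diluted to 10⁵ cfu mL⁻¹. Compounds dissolved in DMSO, diluted in broth (final DMSO 1.3%). U-tubes inoculated, incubated 37 °C for 21 days. Growth scored visually against drug-free and inoculum-free controls and isoniazid. MIC = lowest concentration inhibiting […] of starting population.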
Background: Broth dilution looks for growth in wells or tubes with falling amounts of substance.

The test system of the next data set is Bacillus subtilis. In words: Antimicrobial activity against Bacillus subtilis ATCC 60511 after 24 hrs by broth microdilution method. Type of data set: functional. Conditions: ATCC 60511, 24 h. The method in brief: (§1)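 Broth microdilution in tubes. Compounds were dissolved at 10 mg in 1 mL DMSO and diluted in Mueller-Hinton Broth for bacteria or Sabouraud Liquid Medium for yeasts and A. niger. Final concentrations were 1–500 µg/mL (1, 2, 4, 8, 16, 31.25, 62.5, 125, 250, 500), with DMSO at most 1% v/v. Inoculum was 10^5 cfu/mL, incubated at 37 °C for 24 h. MIC was the lowest concentration giving complete growth inhibition. Media and media-plus-DMSO served as growth controls.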

A further data set deals with Escherichia coli. In words: Antimicrobial activity against Escherichia […] after 24 hrs by broth microdilution method. Type of data set: functional. The method in brief:
as §1

The subject of another data set is Enterococcus faecalis. Briefly: Antimicrobial activity against Streptococcus faecalis ATCC 14506 after 24 hrs by broth microdilution method. Type of data set: functional. Conditions: ATCC 14506, 24 h. The procedure, abridged:
as §1

A further data set relates to Klebsiella pneumoniae. Briefly: Antimicrobial activity against Klebsiella pneumoniae ATCC 10031 after 24 hrs by broth microdilution method. It is filed as functional. The conditions noted are these: ATCC 10031, 24 h. The method in brief: as §1
In another data set the test system is Pseudomonas aeruginosa. Briefly: Antimicrobial activity against Pseudomonas aeruginosa ATCC 10145 after 24 hrs by broth microdilution method. Type of data set: functional. Conditions: ATCC 10145, 24 h. The method in brief: as §1
Data set [2] has as its system A549. Briefly: Cytotoxicity against human A549 cell at 250 uM by MTT assay relative to control. Type of data set: cell-based. Conditions: a549, 250 µM. The method in brief:
(§2)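 A549 lung adenocarcinoma cells were grown with 10% and 0.2% FBS. Compounds were held as 10 mM DMSO stocks and diluted in culture medium; cells were treated at 250 µM. Viability was read by MTT reduction against untreated cells and a DMSO vehicle control. The work was done as two experiments, each with triplicate readings.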
For orientation: Formazan colour is commonly taken as a measure of viable cells.

The next data set deals with Candida tropicalis. In words: Antimicrobial activity against Candida tropicalis ATCC 1369 after 24 hrs by broth microdilution method. Conditions: ATCC 1369, 24 h. Type of data set: functional. The method in brief: as §1
The subject of the next data set is Saccharomyces cerevisiae. Briefly: Antimicrobial activity against Saccharomyces cerevisiae ATCC 9763 after 24 hrs by broth microdilution method. Type of data set: functional. Conditions: ATCC 9763, 24 h. The procedure, abridged:
as §1

For a further data set, the system named is Aspergillus niger. In words: Antimicrobial activity against Aspergillus niger ATCC 6275 after 24 hrs by broth microdilution method. It is filed as functional. Conditions: ATCC 6275, 24 h. The method in brief:
as §1

The next data set deals with Staphylococcus aureus. Briefly: Antimicrobial activity against Staphylococcus aureus ATCC 11632 after 24 hrs by broth microdilution method. Type of data set: functional. Conditions: ATCC 11632, 24 h. The method in brief:
as §1

Data set [3] relates to A549. In words: Cytotoxicity against human A549 cell at 250 uM by MTT assay. Type of data set: cell-based. The conditions noted are these: a549, 250 µM. The procedure, abridged:
as §2

Consider `COc1cc(C2OC(c3nc(C(C)C)cs3)=NN2C(C)=O)cc(OC)c1OC` (stereo not drawn), for which the MIC was 31.2 µg/mL (≈ 77.1 µM) in data set [1]; 16 µg/mL (≈ 39.5 µM) in the data set on Bacillus subtilis; 31.2 µg/mL (≈ 77.1 µM) against Escherichia coli; 16 µg/mL (≈ 39.5 µM) with Enterococcus faecalis; 31.2 µg/mL (≈ 77.1 µM) in the data set on Klebsiella pneumoniae; 16 µg/mL (≈ 39.5 µM) against Pseudomonas aeruginosa. In addition, the MIC amounted to 16 µg/mL (≈ 39.5 µM) against Candida tropicalis, 31.2 µg/mL (≈ 77.1 µM) in the data set with Saccharomyces cerevisiae, 16 µg/mL (≈ 39.5 µM) against Aspergillus niger and 62.5 µg/mL (≈ 154 µM) in the data set on Staphylococcus aureus. This compound also registered an Activity with A549 [2] of 50%.
Consider `CC(=O)N1N=C(c2nc(C(C)C)cs2)OC1c1ccc(O)cc1` (stereo not drawn), for which the MIC was determined as 31.2 µg/mL (≈ 94.3 µM) in [1]; 16 µg/mL (≈ 48.3 µM) in the data set on Bacillus subtilis; 16 µg/mL (≈ 48.3 µM) against Escherichia coli; 31.2 µg/mL (≈ 94.3 µM) against Enterococcus faecalis; 31.2 µg/mL (≈ 94.3 µM) against Klebsiella pneumoniae; 31.2 µg/mL (≈ 94.3 µM) against Pseudomonas aeruginosa. The MIC stood at 16 µg/mL (≈ 48.3 µM) in the data set on Candida tropicalis, 31.2 µg/mL (≈ 94.3 µM) against Saccharomyces cerevisiae, 16 µg/mL (≈ 48.3 µM) against Aspergillus niger and 125 µg/mL (≈ 377 µM) in the data set on Staphylococcus aureus. For the same compound, the outcome in the data set on A549 [3] was Active.
Regarding `CC(C)c1csc(-c2nnc(S)n2N)n1`, the MIC amounted to 8 µg/mL (≈ 33.1 µM) in data set [1]; 8 µg/mL (≈ 33.1 µM) in the data set on Bacillus subtilis; 31.2 µg/mL (≈ 129 µM) against Escherichia coli; 31.2 µg/mL (≈ 129 µM) against Enterococcus faecalis; 31.2 µg/mL (≈ 129 µM) against Klebsiella pneumoniae; 16 µg/mL (≈ 66.3 µM) with Pseudomonas aeruginosa. Besides, the MIC against Candida tropicalis is 8 µg/mL (≈ 33.1 µM); in the data set on Saccharomyces cerevisiae, 16 µg/mL (≈ 66.3 µM); in the data set with Aspergillus niger it was 8 µg/mL (≈ 33.1 µM); with Staphylococcus aureus, 125 µg/mL (≈ 518 µM). The Activity with A549 [2] is 50%.
Regarding `COc1cc(/C=N/NC(=O)c2nc(C(C)C)cs2)cc(OC)c1OC`, the MIC was determined as 125 µg/mL (≈ 344 µM) in data set [1]; 125 µg/mL (≈ 344 µM) against Bacillus subtilis; 125 µg/mL (≈ 344 µM) against Escherichia coli; 250 µg/mL (≈ 688 µM) against Enterococcus faecalis; 125 µg/mL (≈ 344 µM) against Klebsiella pneumoniae; 31.2 µg/mL (≈ 86 µM) in the data set with Pseudomonas aeruginosa. The MIC was determined as 62.5 µg/mL (≈ 172 µM) in the data set on Candida tropicalis, 125 µg/mL (≈ 344 µM) in the data set on Saccharomyces cerevisiae, 31.2 µg/mL (≈ 86 µM) with Aspergillus niger and 500 µg/mL (≈ 1380 µM) against Staphylococcus aureus.
Regarding `CC(C)c1csc(C(=O)N/N=C/c2cccc(Cl)c2Cl)n1`, the MIC was determined as 125 µg/mL (≈ 365 µM) in [1]; 31.2 µg/mL (≈ 91.3 µM) with Bacillus subtilis; 16 µg/mL (≈ 46.7 µM) against Escherichia coli; 31.2 µg/mL (≈ 91.3 µM) in the data set on Enterococcus faecalis; 31.2 µg/mL (≈ 91.3 µM) with Klebsiella pneumoniae; 31.2 µg/mL (≈ 91.3 µM) against Pseudomonas aeruginosa. Also, the MIC is 31.2 µg/mL (≈ 91.3 µM) with Candida tropicalis, 16 µg/mL (≈ 46.7 µM) in the data set on Saccharomyces cerevisiae, 125 µg/mL (≈ 365 µM) against Aspergillus niger and 250 µg/mL (≈ 730 µM) against Staphylococcus aureus.
